Laboratory results: PMC3038628 (Journal of molecular biology, 2010)

What was measured:
[1] = FRET assay of NBD-Toc transfer from α-TTP variants to LUVs; assay type: biochemical; conditions: for Rate of NBD-Toc transfer to LUV, Rate: PC vesicles, 0.225 μM NBD-Toc, 2 μM α-TTP, 100 μM vesicles, room temperature; for Rate of NBD-Toc transfer to LUV, Rate^mut/Rate^wt: relative to wild type
In short: (§1)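 Each protein (4 μM) was preloaded with 0.45 μM NBD-Toc for 15 min in SET buffer (pH 7.4). It was then stopped-flow mixed at room temperature with 200 μM acceptor vesicles of 97% liver PC and 3% TRITC-PE (finals 0.225 μM, 2 μM, 100 μM). Vesicles were sonicated SUVs (~60 nm) or extruded LUVs (150 nm). NBD quench was normalised to initial fluorescence and fitted single-exponentially.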

[2] = FRET assay of NBD-Toc transfer from α-TTP variants to SUVs; assay type: biochemical; conditions: for Rate of NBD-Toc transfer to SUV, Rate: PC vesicles, 0.225 μM NBD-Toc, 2 μM α-TTP, 100 μM vesicles, room temperature; for Rate of NBD-Toc transfer to SUV, Rate^mut/Rate^wt: relative to wild type; for Reduction of rate of transfer to SUVs: reduction relative to wild type
In short: as §1

[3] = Dual polarization interferometry of protein adsorption to immobilized bilayer; assay type: binding; conditions: for Ads^mut/Ads^wt (0.50 μM injection): 0.50 μM protein injection; for Ads^mut/Ads^wt (1.0 μM injection): 1.0 μM protein injection; for Fold change in affinity: relative to wild type; for Adsorption/binding to immobilized bilayers by DPI, % of wild type: injection concentration not stated
In short: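 Recombinant α-TTP (E. coli BL21(DE3), glutathione affinity, thrombin-cleaved) was dialysed 1 h at 4 °C into pH 7.4 phosphate/137 mM NaCl buffer. It was injected at 25 μl/min for 8 min over a 90:10 DOPC:DOPS bilayer on a silicon oxynitride chip at 20 °C. Adsorbed mass was measured at 0.5 and 1.0 μM in quadruplicate, two channels each. Kd came from fitting Bmax against concentration.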

## WT: human α-tocopherol transfer protein, wild type, expressed in E. coli as GST fusion and cleaved
[1]; LUVs compared with SUVs
  Reduction of transfer rate with LUVs versus SUVs: 8 fold
[1]
  Rate of NBD-Toc transfer to LUV, Rate: 0.016 ± 0.002 s⁻¹
  Rate of NBD-Toc transfer to LUV, Rate^mut/Rate^wt: 100%
[2]
  Rate of NBD-Toc transfer to SUV, Rate: 0.127 ± 0.012 s⁻¹
  Rate of NBD-Toc transfer to SUV, Rate^mut/Rate^wt: 100%
[3]
  Ads^mut/Ads^wt (0.50 μM injection): 1
  Ads^mut/Ads^wt (1.0 μM injection): 1
  Fold change in affinity: 0

B1: M264D: α-TTP mutant; surface methionine replaced with aspartate in a region predicted distant from the membrane plane (protein, UniProt P49638 1-278, looked up, variant M264D)
Alpha-tocopherol transfer …: MAEARSQPSAGPQLNALPDHSPLLQPGLAALRRRAREAGVPLAPLPLTDSFLLRFLRARDFDLDLAWRLLKNYYKWRAECPEISADLHPRSIIGLLKAGYHGVLRSRDPTGSKVLIYRIAHWDPKVFTAYDVFRVSLITSELIVQEVETQRNGIKAIFDLEGWQFSHAFQITPSVAKKIAAVLTDSFPLKVRGIHLINEPVIFHAVFSMIKPFLTEKIKERIHMHGNNYKQSLLQHFPDILPLEYGGEEFSMEDICQEWTNFIDKSEDYLSSISESIQ
[1]
  Rate of NBD-Toc transfer to LUV, Rate: 0.008 ± 0.001 s⁻¹
  Rate of NBD-Toc transfer to LUV, Rate^mut/Rate^wt: 50%
[1]; reduction relative to wild type
  Reduction of rate of ligand deposition in LUVs: 50%
[2]
  Rate of NBD-Toc transfer to SUV, Rate: 0.116 ± 0.013 s⁻¹
  Reduction of rate of transfer to SUVs: 9%
  Rate of NBD-Toc transfer to SUV, Rate^mut/Rate^wt: 91%
[3]
  Ads^mut/Ads^wt (0.50 μM injection): 0.66
  Ads^mut/Ads^wt (1.0 μM injection): 0.81

B2: F165D/M209D: α-TTP double mutant (protein, UniProt P49638 1-278, looked up, variant F165D M209D)
Alpha-tocopherol transfer …: MAEARSQPSAGPQLNALPDHSPLLQPGLAALRRRAREAGVPLAPLPLTDSFLLRFLRARDFDLDLAWRLLKNYYKWRAECPEISADLHPRSIIGLLKAGYHGVLRSRDPTGSKVLIYRIAHWDPKVFTAYDVFRVSLITSELIVQEVETQRNGIKAIFDLEGWQDSHAFQITPSVAKKIAAVLTDSFPLKVRGIHLINEPVIFHAVFSDIKPFLTEKIKERIHMHGNNYKQSLLQHFPDILPLEYGGEEFSMEDICQEWTNFIMKSEDYLSSISESIQ
[1]
  Rate of NBD-Toc transfer to LUV, Rate: 0.010 ± 0.001 s⁻¹
  Rate of NBD-Toc transfer to LUV, Rate^mut/Rate^wt: 62%
[2]
  Rate of NBD-Toc transfer to SUV, Rate: 0.034 ± 0.003 s⁻¹
  Rate of NBD-Toc transfer to SUV, Rate^mut/Rate^wt: 27%
[3]
  Ads^mut/Ads^wt (0.50 μM injection): 0.01
  Ads^mut/Ads^wt (1.0 μM injection): 0.18

B3: I202D: α-TTP mutant, Ile202 to Asp (helix A10) (protein, UniProt P49638 1-278, looked up, variant I202D)
Alpha-tocopherol transfer …: MAEARSQPSAGPQLNALPDHSPLLQPGLAALRRRAREAGVPLAPLPLTDSFLLRFLRARDFDLDLAWRLLKNYYKWRAECPEISADLHPRSIIGLLKAGYHGVLRSRDPTGSKVLIYRIAHWDPKVFTAYDVFRVSLITSELIVQEVETQRNGIKAIFDLEGWQFSHAFQITPSVAKKIAAVLTDSFPLKVRGIHLINEPVDFHAVFSMIKPFLTEKIKERIHMHGNNYKQSLLQHFPDILPLEYGGEEFSMEDICQEWTNFIMKSEDYLSSISESIQ
[1]
  Rate of NBD-Toc transfer to LUV, Rate: 0.005 ± 0.002 s⁻¹
  Rate of NBD-Toc transfer to LUV, Rate^mut/Rate^wt: 31%
[2]
  Rate of NBD-Toc transfer to SUV, Rate: 0.028 ± 0.002 s⁻¹
  Reduction of rate of transfer to SUVs: 78%
  Rate of NBD-Toc transfer to SUV, Rate^mut/Rate^wt: 22%
[3]
  Ads^mut/Ads^wt (0.50 μM injection): 0.29
  Ads^mut/Ads^wt (1.0 μM injection): 0.27
  Fold change in affinity: 5

B4: R192H: naturally-occurring α-TTP mutant associated with heritable mild vitamin E deficiency in humans (protein, UniProt P49638 1-278, looked up, variant R192H)
Alpha-tocopherol transfer …: MAEARSQPSAGPQLNALPDHSPLLQPGLAALRRRAREAGVPLAPLPLTDSFLLRFLRARDFDLDLAWRLLKNYYKWRAECPEISADLHPRSIIGLLKAGYHGVLRSRDPTGSKVLIYRIAHWDPKVFTAYDVFRVSLITSELIVQEVETQRNGIKAIFDLEGWQFSHAFQITPSVAKKIAAVLTDSFPLKVHGIHLINEPVIFHAVFSMIKPFLTEKIKERIHMHGNNYKQSLLQHFPDILPLEYGGEEFSMEDICQEWTNFIMKSEDYLSSISESIQ
[1]
  Rate of NBD-Toc transfer to LUV, Rate: 0.012 ± 0.003 s⁻¹
  Rate of NBD-Toc transfer to LUV, Rate^mut/Rate^wt: 75%
[2]
  Rate of NBD-Toc transfer to SUV, Rate: 0.106 ± 0.008 s⁻¹
  Rate of NBD-Toc transfer to SUV, Rate^mut/Rate^wt: 83%
[3]
  Ads^mut/Ads^wt (0.50 μM injection): 1.58
  Ads^mut/Ads^wt (1.0 μM injection): 1.50
  Adsorption/binding to immobilized bilayers by DPI, % of wild type: ~ 150%
[3]; printed "for LUVs"
  Binding to immobilized bilayers, % of WT: 150%
[3]; printed "for SUVs"
  Binding to immobilized bilayers, % of WT: 158%

B5: I202D/M209D: α-TTP double mutant (protein, UniProt P49638 1-278, looked up, variant I202D M209D)
Alpha-tocopherol transfer …: MAEARSQPSAGPQLNALPDHSPLLQPGLAALRRRAREAGVPLAPLPLTDSFLLRFLRARDFDLDLAWRLLKNYYKWRAECPEISADLHPRSIIGLLKAGYHGVLRSRDPTGSKVLIYRIAHWDPKVFTAYDVFRVSLITSELIVQEVETQRNGIKAIFDLEGWQFSHAFQITPSVAKKIAAVLTDSFPLKVRGIHLINEPVDFHAVFSDIKPFLTEKIKERIHMHGNNYKQSLLQHFPDILPLEYGGEEFSMEDICQEWTNFIMKSEDYLSSISESIQ
[1]
  Rate of NBD-Toc transfer to LUV, Rate: 0.008 ± 0.003 s⁻¹
  Rate of NBD-Toc transfer to LUV, Rate^mut/Rate^wt: 50%
[2]
  Rate of NBD-Toc transfer to SUV, Rate^mut/Rate^wt: 11%
[3]
  Ads^mut/Ads^wt (0.50 μM injection): 0.13
  Ads^mut/Ads^wt (1.0 μM injection): 0.07
  Fold change in affinity: 10.9

B6: M209A: α-TTP mutant, Met209 to Ala (protein, UniProt P49638 1-278, looked up, variant M209A)
Alpha-tocopherol transfer …: MAEARSQPSAGPQLNALPDHSPLLQPGLAALRRRAREAGVPLAPLPLTDSFLLRFLRARDFDLDLAWRLLKNYYKWRAECPEISADLHPRSIIGLLKAGYHGVLRSRDPTGSKVLIYRIAHWDPKVFTAYDVFRVSLITSELIVQEVETQRNGIKAIFDLEGWQFSHAFQITPSVAKKIAAVLTDSFPLKVRGIHLINEPVIFHAVFSAIKPFLTEKIKERIHMHGNNYKQSLLQHFPDILPLEYGGEEFSMEDICQEWTNFIMKSEDYLSSISESIQ
[1]
  Rate of NBD-Toc transfer to LUV, Rate: 0.025 ± 0.005 s⁻¹
  Rate of NBD-Toc transfer to LUV, Rate^mut/Rate^wt: 156%
[2]
  Rate of NBD-Toc transfer to SUV, Rate: 0.140 ± 0.012 s⁻¹
  Rate of NBD-Toc transfer to SUV, Rate^mut/Rate^wt: 110%
[2]; compared with wild type or single mutants
  Effect on rate of NBD-Toc transfer to SUVs (in words): essentially no effect
[3]
  Ads^mut/Ads^wt (0.50 μM injection): 1.01
  Ads^mut/Ads^wt (1.0 μM injection): 1.12

B7: M209D: α-TTP mutant, Met209 to Asp (helix A10) (protein, UniProt P49638 1-278, looked up, variant M209D)
Alpha-tocopherol transfer …: MAEARSQPSAGPQLNALPDHSPLLQPGLAALRRRAREAGVPLAPLPLTDSFLLRFLRARDFDLDLAWRLLKNYYKWRAECPEISADLHPRSIIGLLKAGYHGVLRSRDPTGSKVLIYRIAHWDPKVFTAYDVFRVSLITSELIVQEVETQRNGIKAIFDLEGWQFSHAFQITPSVAKKIAAVLTDSFPLKVRGIHLINEPVIFHAVFSDIKPFLTEKIKERIHMHGNNYKQSLLQHFPDILPLEYGGEEFSMEDICQEWTNFIMKSEDYLSSISESIQ
[1]
  Rate of NBD-Toc transfer to LUV, Rate: 0.013 ± 0.001 s⁻¹
  Rate of NBD-Toc transfer to LUV, Rate^mut/Rate^wt: 81%
[2]
  Rate of NBD-Toc transfer to SUV, Rate: 0.047 ± 0.004 s⁻¹
  Reduction of rate of transfer to SUVs: 63%
  Rate of NBD-Toc transfer to SUV, Rate^mut/Rate^wt: 37%
[3]
  Ads^mut/Ads^wt (0.50 μM injection): 0.39
  Ads^mut/Ads^wt (1.0 μM injection): 0.42
  Fold change in affinity: 1.2

B8: K211A: α-TTP mutant, surface Lys211 (helix A10) to Ala (protein, UniProt P49638 1-278, looked up, variant K211A)
Alpha-tocopherol transfer …: MAEARSQPSAGPQLNALPDHSPLLQPGLAALRRRAREAGVPLAPLPLTDSFLLRFLRARDFDLDLAWRLLKNYYKWRAECPEISADLHPRSIIGLLKAGYHGVLRSRDPTGSKVLIYRIAHWDPKVFTAYDVFRVSLITSELIVQEVETQRNGIKAIFDLEGWQFSHAFQITPSVAKKIAAVLTDSFPLKVRGIHLINEPVIFHAVFSMIAPFLTEKIKERIHMHGNNYKQSLLQHFPDILPLEYGGEEFSMEDICQEWTNFIMKSEDYLSSISESIQ
[1]
  Rate of NBD-Toc transfer to LUV, Rate: 0.011 ± 0.001 s⁻¹
  Rate of NBD-Toc transfer to LUV, Rate^mut/Rate^wt: 69%
[2]
  Rate of NBD-Toc transfer to SUV, Rate: 0.105 ± 0.008 s⁻¹
  Rate of NBD-Toc transfer to SUV, Rate^mut/Rate^wt: 83%
[3]
  Ads^mut/Ads^wt (0.50 μM injection): 1.23
  Ads^mut/Ads^wt (1.0 μM injection): 0.95
  Adsorption/binding to immobilized bilayers by DPI, % of wild type: 123%
